Assay results from publication PMC9161413 (ACS Omega, 2022).

Experiments:
N-Cadherin expression = test: N-cadherin expression in L929 cells, western blot; format: cell-based, murine; settings: 24 h, 5 μM, compared to untreated cells
Summary of the method: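 L929 cells (subconfluent, serum-free medium) were treated 24 h at 5 μM. RIPA lysates containing phosphatase/protease inhibitors (40–60 μg protein) were separated on 4–12 Bis-Tris gels and blotted to PVDF. N-cadherin antibody was applied overnight at 4 °C, with vinculin as loading control and infrared fluorescence detection. Densitometry was normalised to total protein and expressed as percent of untreated cells; three independent experiments; ANOVA with Newman–Keuls test.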

ERK1/2 phosphorylation = ERK1/2 phosphorylation in L929 cells, western blot; format: cell-based, murine; settings: 24 h, 5 μM
Summary of the method: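 Subconfluent L929 cells were exposed 24 h at 5 μM in serum-free medium. Cells were lysed in RIPA with PMSF, orthovanadate and protease inhibitors, and 40–60 μg protein was resolved on 4–12 Bis-Tris gels onto PVDF. Blots were probed overnight at 4 °C for phospho- and total ERK1/2 (vinculin loading control), with fluorescent secondaries and infrared imaging. Phospho-signal was normalised to total protein; three independent experiments; one-way ANOVA with Tukey test.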

L929 cells = test: Inhibition of cell proliferation, MTT assay; format: cell-based, murine; settings: 24 h, 1–10 μM
VEGFR-3 = settings: read-out: IC50 VEGFR-3; cited from earlier work
PDGFR-α = settings: read-out: IC50 PDGFR-α; cited from earlier work
FGFR-3 = settings: read-out: IC50 FGFR-3; cited from earlier work
VEGFR-1 = settings: read-out: IC50 VEGFR-1; cited from earlier work
MDA-MB-231 cells = test: Cell internalization, cytofluorimetric assay, MDA-MB-231; format: cell-based, human; settings: 24 h, 5 μM
Summary of the method: (§1)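 K562 cells (RPMI-1640, 5% FBS, 37 °C, 5% CO2) and MDA-MB-231 cells (DMEM with 4500 mg/L glucose, 10% FBS, 37 °C, 10% CO2) were treated 24 h at 5 μM. Flow cytometry detected the compound's intrinsic fluorescence (λexc 405 nm, λem 421 nm). Read-out was the percentage of cells above the untreated autofluorescence threshold; at least three independent experiments.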

FGFR-2 = settings: read-out: IC50 FGFR-2; cited from earlier work
K562 cells = test: Cell internalization, cytofluorimetric assay, K562; format: cell-based, human; settings: 24 h, 5 μM
Summary of the method: as §1

PDGFR-β = settings: read-out: IC50 PDGFR-β; cited from earlier work

Row | Compound | inhibition of N-Cad expression (in words) (N-Cadherin expression) | inhibition of ERK1/2 phosphorylation (in words) (ERK1/2 phosphorylation) | antiproliferative / cytostatic effect (in words) (L929 cells) | IC50 (VEGFR-3) [nM] | IC50 (PDGFR-α) [nM] | IC50 (FGFR-3) [nM] | IC50 (VEGFR-1) [nM] | internalization / cell fluorescence (in words) (MDA-MB-231 cells) | IC50 (FGFR-2) [nM] | internalization / cell fluorescence (in words) (K562 cells) | IC50 (PDGFR-β) [nM]
1 | c(AmpLRGDL) [compound 6] | stronger inhibitory effect | no inhibition | mild antiproliferative effect | – | – | – | – | – | – | – | –
2 | COC(=O)c1ccc2c(c1)NC(=O)/C2=C(\Nc1ccc(N(C)C(=O)CN2CCN(C)CC2)cc1)c1ccccc1 [nintedanib] | almost by half | efficiently inhibits | mild antiproliferative effect | 13 | 59 | […] | 34 | efficiently internalized | 37 | efficiently internalized | 65
